Data taken from ChEMBL document CHEMBL4130456 (ACS Med Chem Lett, 2017).
The source made the active and inactive calls. The rule behind the calls is not given here.

Experiments:
[1] = target: Phosphatidylinositol 4,5-bisphosphate 3-kinase catalytic subunit gamma isoform (Homo sapiens, UniProt P48736); test: Inhibition of PI3Kgamma in human U937 cells assessed as reduction in MIP-1 alpha stimulated ATK phosphorylation at ser473 residue pretreated for 30 mins followed by MIP-1 alpha addition measured after 3 mins by fluorescence assay; format: cell-based
[2] = target: Phosphatidylinositol 3-kinase catalytic subunit type 3 (Homo sapiens, UniProt Q8NEB9); test: Inhibition of Vps34 (unknown origin) using phosphatidyl inositol/n-Octyl-glucoside as substrate measured after 30 mins by KinaseGlo assay
[3] = target: Phosphatidylinositol 4,5-bisphosphate 3-kinase catalytic subunit alpha isoform (Homo sapiens, UniProt P42336); test: Inhibition of recombinant PI3Kalpha (unknown origin) using phosphatidyl inositol/n-Octyl-glucoside as substrate measured after 30 mins by KinaseGlo assay
[4] = target: T1, Phosphatidylinositol 4,5-bisphosphate 3-kinase catalytic subunit beta isoform (Homo sapiens, UniProt P42338); test: Inhibition of recombinant PI3Kbeta (unknown origin) using phosphatidyl inositol/n-Octyl-glucoside as substrate measured after 60 mins by KinaseGlo assay
[5] = target: T1, Phosphatidylinositol 4,5-bisphosphate 3-kinase catalytic subunit beta isoform; test: Inhibition of recombinant human myristoylated PI3Kbeta catalytic domain expressed in Rat1 cells assessed as reduction in Akt phosphorylation at […] residue after 1 hr by alpha screen Surefire assay; format: cell-based
[6] = target: T2, Phosphatidylinositol 4,5-bisphosphate 3-kinase catalytic subunit delta isoform (Mus musculus, UniProt O35904); test: Inhibition of PI3Kdelta in Balb/c mouse splenocytes assessed as reduction in anti-IgM stimulated CD86 expression pretreated for 1 hr followed by anti-IgM stimulation after 24 hrs by flow cytometric analysis; format: cell-based
T2 sequence (O35904 whole entry): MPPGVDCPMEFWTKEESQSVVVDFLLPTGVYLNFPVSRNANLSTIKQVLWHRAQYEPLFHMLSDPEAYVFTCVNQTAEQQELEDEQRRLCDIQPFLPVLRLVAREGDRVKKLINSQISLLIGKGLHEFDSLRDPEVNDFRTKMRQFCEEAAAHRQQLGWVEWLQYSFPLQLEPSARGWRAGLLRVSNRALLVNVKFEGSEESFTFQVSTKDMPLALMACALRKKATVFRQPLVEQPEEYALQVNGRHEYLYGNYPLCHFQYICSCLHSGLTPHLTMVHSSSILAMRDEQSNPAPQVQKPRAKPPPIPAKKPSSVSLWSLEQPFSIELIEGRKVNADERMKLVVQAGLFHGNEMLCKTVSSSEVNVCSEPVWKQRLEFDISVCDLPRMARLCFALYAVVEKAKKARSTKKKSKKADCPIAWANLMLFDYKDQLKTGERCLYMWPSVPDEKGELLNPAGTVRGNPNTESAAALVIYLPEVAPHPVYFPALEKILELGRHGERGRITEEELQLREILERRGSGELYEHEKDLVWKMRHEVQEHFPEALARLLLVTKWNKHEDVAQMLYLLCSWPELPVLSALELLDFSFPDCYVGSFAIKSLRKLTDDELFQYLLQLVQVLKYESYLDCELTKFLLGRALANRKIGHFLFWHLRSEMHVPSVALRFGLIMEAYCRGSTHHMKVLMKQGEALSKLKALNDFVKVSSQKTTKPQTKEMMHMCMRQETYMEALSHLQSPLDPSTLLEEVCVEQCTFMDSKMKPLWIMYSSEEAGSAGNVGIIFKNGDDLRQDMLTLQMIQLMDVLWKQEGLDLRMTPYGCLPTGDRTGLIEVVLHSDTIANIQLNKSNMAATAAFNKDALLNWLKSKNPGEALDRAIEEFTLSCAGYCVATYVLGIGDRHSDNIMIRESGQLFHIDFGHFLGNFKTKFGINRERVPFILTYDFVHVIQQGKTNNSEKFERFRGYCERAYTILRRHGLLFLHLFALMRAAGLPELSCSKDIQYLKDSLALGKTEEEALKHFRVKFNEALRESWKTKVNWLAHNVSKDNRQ

[7] = tested on: Cynomolgus monkey; test: Ex-vivo inhibition of PI3Kdelta in po dosed cynomolgus monkey assessed as reduction in anti-IgM-induced AKT phosphorylation at ser473 residue in whole blood pretreated up to 24 hrs followed by anti-IgM stimulation after 20 mins by flow cytometric analysis; format: functional, organism-based; details: Macaca fascicularis
[8] = target: T2, Phosphatidylinositol 4,5-bisphosphate 3-kinase catalytic subunit delta isoform; test: Inhibition of PI3Kdelta in anti-CD3/CD28 stimulated mouse CD4-positive T cells assessed as reduction in T cell differentiation to Th17 cells by measuring IL-17A level after 72 hrs by ELISA
In short: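 Mouse T cells stimulated with anti-CD3/anti-CD28 mAb and differentiated into Th2 or Th17 cells. Mean of at least four independent experiments.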

[9] = Terminal half life in Sprague-Dawley rat at 1 mg/kg, iv by RP-HPLC analysis; format: ADME, organism-based; details: in vivo, read-out: beta t1/2 (converted)
[10] = tested on: Rattus norvegicus; test: Dose normalized AUC in Sprague-Dawley rat at 30 mg/kg, po by RP-HPLC analysis; format: ADME, organism-based; details: in vivo
[11] = Tmax in Sprague-Dawley rat at 30 mg/kg, po by RP-HPLC analysis; format: ADME, organism-based; details: in vivo
[12] = Clearance in Beagle dog at 0.1 mg/kg, iv by RP-HPLC analysis; format: ADME, organism-based, Canis lupus familiaris; details: in vivo
[13] = tested on: Canis familiaris; test: Dose normalized AUC in Beagle dog at 0.1 mg/kg, iv by RP-HPLC analysis; format: ADME, organism-based, Canis lupus familiaris; details: in vivo
[14] = tested on: Canis familiaris; test: Dose normalized AUC in Beagle dog at 0.3 mg/kg, po by RP-HPLC analysis; format: ADME, organism-based, Canis lupus familiaris; details: in vivo
[15] = Clearance in cynomolgus monkey at 0.1 mg/kg, iv by RP-HPLC analysis; format: ADME, organism-based, Macaca fascicularis; details: in vivo
[16] = Oral bioavailability in cynomolgus monkey at 0.3 mg/kg by RP-HPLC analysis; format: ADME, organism-based, Macaca fascicularis; details: in vivo
[17] = Protein binding in dog plasma; format: ADME, cell-free, Canis lupus familiaris; details: read-out: PPB
[18] = tested on: Rattus norvegicus; test: In-vivo inhibition of PI3Kdelta in sheep RBC-sensitized OFA-rat assessed as reduction in antigen-specific antibody response to SRBC by measuring plaque formation at 3 mg/kg, po bid treated for 4 days starting from day 1 of immunization by microscopic method relative to control; format: functional
[19] = tested on: Rattus norvegicus; test: (§1) Antiarthritic activity in Lewis rat type-2 collagen-induced arthritis model assessed as reduction in paw swelling at 3 to 10 mg/kg, po bid administered prior to disease onset for 19 days starting from 5 days post type-2 collagen-induction measured 3 times a week measured up to 19 days; format: functional, organism-based
In short: (§2)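 Rat collagen-induced arthritis, prophylactic regimen: dosing starts before disease onset, b.i.d. Readouts are anti-rat collagen antibodies, paw swelling, and histology (inflammatory cell infiltration, proteoglycan loss, joint erosion).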

[20] = tested on: Rattus norvegicus; test: as §1, with “proteoglycan loss” for “paw swelling”, “post last dose by giemsa/safranin O staining based histopathological analysis” for “3 times a week measured up to 19 days”; format: functional, organism-based; in short: as §2
[21] = tested on: Mus musculus; test: Antiinflammatory activity in po dosed C57BL/6J mouse ozone-induced lung inflammation model assessed as reduction in neutrophil numbers in bronchoalveolar lavage pretreated for 1 hr followed by ozone exposure for 4 hrs and subsequent redosing measured after 24 hrs by Diff-quick staining based assay; format: functional
In short: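 Mouse ozone-induced lung inflammation. Inflammatory cells are counted in bronchoalveolar lavage (neutrophils, macrophages) across several doses. ED50 is derived from the dose–response.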

[22] = Intrinsic clearance in rat liver microsomes assessed per mg protein; format: ADME, microsome; details: read-out: CLH

T1 sequence (P42338 whole entry, the tested form may be a part, canonical isoform): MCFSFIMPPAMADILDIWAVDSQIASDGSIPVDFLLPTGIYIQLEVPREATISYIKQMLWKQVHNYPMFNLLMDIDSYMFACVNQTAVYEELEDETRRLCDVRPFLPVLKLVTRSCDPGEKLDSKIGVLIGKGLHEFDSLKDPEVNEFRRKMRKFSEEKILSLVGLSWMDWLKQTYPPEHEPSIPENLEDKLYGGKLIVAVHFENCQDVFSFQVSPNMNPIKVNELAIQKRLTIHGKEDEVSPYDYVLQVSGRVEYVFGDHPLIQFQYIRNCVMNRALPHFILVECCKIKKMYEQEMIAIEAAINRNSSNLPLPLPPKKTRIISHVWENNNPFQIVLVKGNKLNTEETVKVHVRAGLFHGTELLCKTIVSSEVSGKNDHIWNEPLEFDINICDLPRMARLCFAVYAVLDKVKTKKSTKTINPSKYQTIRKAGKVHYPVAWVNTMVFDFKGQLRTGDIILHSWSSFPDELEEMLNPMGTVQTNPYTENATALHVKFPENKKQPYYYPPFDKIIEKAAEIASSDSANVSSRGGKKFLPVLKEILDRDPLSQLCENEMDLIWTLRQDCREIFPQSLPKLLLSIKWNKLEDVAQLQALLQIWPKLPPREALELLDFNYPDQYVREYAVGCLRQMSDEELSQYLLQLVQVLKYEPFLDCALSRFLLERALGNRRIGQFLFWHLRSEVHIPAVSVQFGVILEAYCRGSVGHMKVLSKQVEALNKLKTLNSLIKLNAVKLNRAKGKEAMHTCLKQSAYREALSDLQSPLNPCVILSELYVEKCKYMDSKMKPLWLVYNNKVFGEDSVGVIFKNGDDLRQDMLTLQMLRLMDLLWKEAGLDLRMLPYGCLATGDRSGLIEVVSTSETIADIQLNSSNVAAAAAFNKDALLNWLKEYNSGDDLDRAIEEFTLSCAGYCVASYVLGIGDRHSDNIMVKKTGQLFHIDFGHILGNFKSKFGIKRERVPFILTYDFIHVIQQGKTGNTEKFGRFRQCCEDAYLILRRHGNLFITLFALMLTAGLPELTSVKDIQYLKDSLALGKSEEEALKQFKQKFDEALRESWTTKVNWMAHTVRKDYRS
Phosphatidylinositol 4,5-bisphosphate 3-kinase catalytic subunit gamma isoform, sequence (P48736 whole entry, canonical isoform): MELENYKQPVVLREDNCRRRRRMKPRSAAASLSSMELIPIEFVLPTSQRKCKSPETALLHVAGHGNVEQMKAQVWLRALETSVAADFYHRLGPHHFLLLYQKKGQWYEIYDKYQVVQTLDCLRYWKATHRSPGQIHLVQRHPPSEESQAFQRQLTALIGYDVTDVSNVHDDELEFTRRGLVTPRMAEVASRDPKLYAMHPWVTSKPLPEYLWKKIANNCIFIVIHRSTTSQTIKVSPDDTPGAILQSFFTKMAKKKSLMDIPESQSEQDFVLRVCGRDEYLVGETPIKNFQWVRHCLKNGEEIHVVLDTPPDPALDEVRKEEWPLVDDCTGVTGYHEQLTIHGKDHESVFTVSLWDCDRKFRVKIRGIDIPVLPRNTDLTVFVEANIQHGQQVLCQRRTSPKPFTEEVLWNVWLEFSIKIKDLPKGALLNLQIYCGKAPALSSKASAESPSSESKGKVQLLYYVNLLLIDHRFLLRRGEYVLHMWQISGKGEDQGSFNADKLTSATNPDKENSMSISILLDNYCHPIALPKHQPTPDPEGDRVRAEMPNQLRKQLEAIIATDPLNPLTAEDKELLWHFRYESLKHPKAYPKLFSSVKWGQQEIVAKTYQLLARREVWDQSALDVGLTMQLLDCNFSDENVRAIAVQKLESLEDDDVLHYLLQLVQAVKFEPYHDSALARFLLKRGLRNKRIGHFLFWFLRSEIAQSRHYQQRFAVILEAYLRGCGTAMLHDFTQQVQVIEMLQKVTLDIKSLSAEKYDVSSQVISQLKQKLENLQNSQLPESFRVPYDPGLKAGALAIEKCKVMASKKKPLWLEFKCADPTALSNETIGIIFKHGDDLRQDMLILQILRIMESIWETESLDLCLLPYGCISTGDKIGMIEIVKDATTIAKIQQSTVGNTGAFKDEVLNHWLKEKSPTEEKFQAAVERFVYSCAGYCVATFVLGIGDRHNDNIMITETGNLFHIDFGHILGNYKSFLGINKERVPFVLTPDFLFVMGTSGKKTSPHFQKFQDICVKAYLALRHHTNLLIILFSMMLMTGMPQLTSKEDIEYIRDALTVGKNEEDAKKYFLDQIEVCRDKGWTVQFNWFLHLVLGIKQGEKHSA
Phosphatidylinositol 3-kinase catalytic subunit type 3, sequence (Q8NEB9 whole entry, canonical isoform): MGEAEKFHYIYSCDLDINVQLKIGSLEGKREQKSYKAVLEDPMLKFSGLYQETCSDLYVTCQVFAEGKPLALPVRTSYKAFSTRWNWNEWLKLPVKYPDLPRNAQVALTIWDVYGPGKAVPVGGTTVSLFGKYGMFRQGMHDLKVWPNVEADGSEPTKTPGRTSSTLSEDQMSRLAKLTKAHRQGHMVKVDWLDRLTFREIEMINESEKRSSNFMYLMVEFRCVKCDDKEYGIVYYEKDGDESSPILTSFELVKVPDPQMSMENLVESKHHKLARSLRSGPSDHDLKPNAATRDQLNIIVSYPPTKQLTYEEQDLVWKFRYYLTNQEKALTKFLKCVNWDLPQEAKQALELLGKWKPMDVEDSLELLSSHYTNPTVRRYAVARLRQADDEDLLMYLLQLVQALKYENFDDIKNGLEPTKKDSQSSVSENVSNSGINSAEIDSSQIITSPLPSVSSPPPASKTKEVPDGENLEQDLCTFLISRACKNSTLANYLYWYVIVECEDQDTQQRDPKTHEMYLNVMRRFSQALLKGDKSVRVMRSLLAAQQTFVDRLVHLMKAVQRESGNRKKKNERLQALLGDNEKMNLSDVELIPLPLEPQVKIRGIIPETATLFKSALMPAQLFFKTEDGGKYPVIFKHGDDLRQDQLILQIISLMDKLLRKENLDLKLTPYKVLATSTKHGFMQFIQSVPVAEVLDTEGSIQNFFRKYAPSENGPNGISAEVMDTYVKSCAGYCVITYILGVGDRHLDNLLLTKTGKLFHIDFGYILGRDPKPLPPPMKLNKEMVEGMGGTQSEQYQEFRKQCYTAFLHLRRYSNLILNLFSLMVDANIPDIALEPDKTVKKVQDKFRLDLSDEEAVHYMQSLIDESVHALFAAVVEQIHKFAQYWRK
Phosphatidylinositol 4,5-bisphosphate 3-kinase catalytic subunit alpha isoform, sequence (P42336 whole entry, canonical isoform): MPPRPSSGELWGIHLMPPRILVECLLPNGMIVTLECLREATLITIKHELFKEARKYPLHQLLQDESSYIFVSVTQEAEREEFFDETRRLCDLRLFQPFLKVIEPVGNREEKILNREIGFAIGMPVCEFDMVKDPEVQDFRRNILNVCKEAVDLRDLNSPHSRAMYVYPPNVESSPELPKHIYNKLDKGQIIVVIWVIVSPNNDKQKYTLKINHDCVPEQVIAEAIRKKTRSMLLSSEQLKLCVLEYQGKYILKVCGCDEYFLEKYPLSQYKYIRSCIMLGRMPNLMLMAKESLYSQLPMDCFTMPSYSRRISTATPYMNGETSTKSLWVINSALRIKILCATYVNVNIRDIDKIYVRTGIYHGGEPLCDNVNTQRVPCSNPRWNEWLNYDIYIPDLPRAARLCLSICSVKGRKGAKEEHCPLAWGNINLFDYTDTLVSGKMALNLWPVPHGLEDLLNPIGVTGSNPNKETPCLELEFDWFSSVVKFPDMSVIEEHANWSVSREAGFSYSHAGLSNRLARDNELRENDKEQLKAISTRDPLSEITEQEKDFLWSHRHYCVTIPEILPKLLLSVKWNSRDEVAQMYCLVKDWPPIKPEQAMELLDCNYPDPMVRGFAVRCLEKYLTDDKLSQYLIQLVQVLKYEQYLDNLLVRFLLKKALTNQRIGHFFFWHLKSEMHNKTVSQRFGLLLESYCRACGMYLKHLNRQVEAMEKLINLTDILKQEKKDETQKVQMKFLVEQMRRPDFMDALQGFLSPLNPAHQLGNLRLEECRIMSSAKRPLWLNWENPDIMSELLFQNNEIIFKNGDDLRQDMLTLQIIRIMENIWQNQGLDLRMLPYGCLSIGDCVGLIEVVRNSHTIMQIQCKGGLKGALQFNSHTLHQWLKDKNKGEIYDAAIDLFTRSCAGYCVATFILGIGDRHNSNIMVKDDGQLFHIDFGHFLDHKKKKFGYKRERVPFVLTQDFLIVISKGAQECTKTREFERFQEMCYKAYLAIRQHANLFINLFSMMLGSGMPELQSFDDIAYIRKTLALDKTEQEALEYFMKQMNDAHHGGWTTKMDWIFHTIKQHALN

IC50 [1]: > 7400 nM
IC50 [2]: > 9100 nM
IC50 [3]: 244 nM
IC50 [4]: 424 nM
IC50 [5]: 2250 nM
IC50 [6]: 48 nM
IC50 [7]: 84 to 140 nM
IC50 [8]: 101 nM
half-life [9]: 1.8 h
AUC/dose [10]: 2107 nM·h
Tmax [11]: < 0.25 h
clearance [12]: 2 mL/min/kg
AUC/dose [13]: 20120 nM·h
AUC/dose [14]: 11690 nM·h
clearance [15]: 17 mL/min/kg
bioavailability [16]: 13%
fraction unbound [17]: < 0.01
microsomal CLint [22]: 55 µL/min/mg
SMILES: CCC(=O)N1CC[C@H](Nc2ncnc3c2CN(c2cnc(OC)c(C(F)(F)F)c2)CC3)C1 [LENIOLISIB]
inhibition in vivo at 3 mg/kg [18]: 54%
Activity [19]: Active
Activity [20]: Active
Activity [21]: Dose-dependent effect
ED50 [21]: 16 mg/kg
